From ChEMBL document CHEMBL4431313, “Inhibition of Plasmodium falciparum Hsp90 Contributes to the Antimalarial Activities of Aminoalcohol-carbazoles” (J Med Chem, 2016)
The source made the active and inactive calls. The rule behind the calls is not given here.

Experiments:
[1] = (§1) Binding affinity to recombinant Plasmodium falciparum Hsp90 ISG-LGA mutant expressed in Escherichia coli BL21(DE3) pLysS by microscale thermophoresis assay
[2] = test system: Plasmodium falciparum; test: Antimalarial activity against Plasmodium falciparum NF54 infected in human erythrocytes assessed as [3H]-hypoxanthine incorporation by scintillation counting analysis; type: functional, organism-based
Outline: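 NF54 parasites grown in human erythrocytes in RPMI 1640 with 0.5% ALBUMAX II, 25 mM Hepes, 25 mM NaHCO3 (pH 7.3), 0.36 mM hypoxanthine and 100 μg/mL neomycin, at 37 °C under 3% O2/4% CO2/93% N2, humidified. IC50 derived in vitro from [3H]hypoxanthine incorporation. Compounds held as 10 mM DMSO stocks at -20 °C.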

[3] = test system: L6; test: Cytotoxicity against rat L6 cells after 72 hrs by alamar blue assay; type: cell-based; settings: L6, 72 h
[4] = target: T1, HSP90 (Plasmodium falciparum 3D7) (UniProt Q8IL32); test: Binding affinity to recombinant Plasmodium falciparum Hsp90 expressed in Escherichia coli BL21(DE3) pLysS assessed as thermophoresis shift at 50 uM by microscale thermophoresis assay
T1 sequence (whole entry): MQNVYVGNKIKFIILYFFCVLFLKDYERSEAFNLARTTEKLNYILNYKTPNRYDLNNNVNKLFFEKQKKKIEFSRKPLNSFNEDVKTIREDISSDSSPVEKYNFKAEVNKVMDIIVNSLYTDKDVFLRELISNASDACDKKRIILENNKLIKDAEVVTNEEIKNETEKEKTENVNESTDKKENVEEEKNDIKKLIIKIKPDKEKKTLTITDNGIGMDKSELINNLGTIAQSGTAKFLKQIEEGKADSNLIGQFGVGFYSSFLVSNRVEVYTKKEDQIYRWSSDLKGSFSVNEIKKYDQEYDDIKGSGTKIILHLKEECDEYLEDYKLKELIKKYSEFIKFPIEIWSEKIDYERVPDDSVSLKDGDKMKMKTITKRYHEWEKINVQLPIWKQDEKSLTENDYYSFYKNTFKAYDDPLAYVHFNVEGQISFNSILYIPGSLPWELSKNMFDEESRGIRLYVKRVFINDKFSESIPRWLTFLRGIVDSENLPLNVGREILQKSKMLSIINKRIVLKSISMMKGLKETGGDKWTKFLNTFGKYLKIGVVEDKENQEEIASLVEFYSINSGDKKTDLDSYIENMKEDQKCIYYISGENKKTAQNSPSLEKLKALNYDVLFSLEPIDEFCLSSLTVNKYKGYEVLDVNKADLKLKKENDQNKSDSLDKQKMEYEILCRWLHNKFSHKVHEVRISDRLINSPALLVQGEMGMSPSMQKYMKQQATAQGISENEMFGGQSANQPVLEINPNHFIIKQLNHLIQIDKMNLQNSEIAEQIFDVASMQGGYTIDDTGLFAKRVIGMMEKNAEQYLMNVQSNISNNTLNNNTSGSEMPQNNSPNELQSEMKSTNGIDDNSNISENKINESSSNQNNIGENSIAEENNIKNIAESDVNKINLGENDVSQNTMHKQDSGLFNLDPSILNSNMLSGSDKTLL
Outline: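 Microscale thermophoresis with fluorescently labeled PfHsp90: ligand-induced change in the protein's movement along a temperature gradient. Each compound tested at a fixed 50 μM. Compounds were held as 10 mM stocks in 100% DMSO at -20 °C.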

[5] = target: Heat shock protein 90 (Plasmodium falciparum, UniProt Q8IC05); test: Binding affinity to recombinant Plasmodium falciparum Hsp90 expressed in Escherichia coli BL21(DE3) pLysS by microscale thermophoresis assay
Chain of Heat shock protein 90 (Q8IC05 1-745): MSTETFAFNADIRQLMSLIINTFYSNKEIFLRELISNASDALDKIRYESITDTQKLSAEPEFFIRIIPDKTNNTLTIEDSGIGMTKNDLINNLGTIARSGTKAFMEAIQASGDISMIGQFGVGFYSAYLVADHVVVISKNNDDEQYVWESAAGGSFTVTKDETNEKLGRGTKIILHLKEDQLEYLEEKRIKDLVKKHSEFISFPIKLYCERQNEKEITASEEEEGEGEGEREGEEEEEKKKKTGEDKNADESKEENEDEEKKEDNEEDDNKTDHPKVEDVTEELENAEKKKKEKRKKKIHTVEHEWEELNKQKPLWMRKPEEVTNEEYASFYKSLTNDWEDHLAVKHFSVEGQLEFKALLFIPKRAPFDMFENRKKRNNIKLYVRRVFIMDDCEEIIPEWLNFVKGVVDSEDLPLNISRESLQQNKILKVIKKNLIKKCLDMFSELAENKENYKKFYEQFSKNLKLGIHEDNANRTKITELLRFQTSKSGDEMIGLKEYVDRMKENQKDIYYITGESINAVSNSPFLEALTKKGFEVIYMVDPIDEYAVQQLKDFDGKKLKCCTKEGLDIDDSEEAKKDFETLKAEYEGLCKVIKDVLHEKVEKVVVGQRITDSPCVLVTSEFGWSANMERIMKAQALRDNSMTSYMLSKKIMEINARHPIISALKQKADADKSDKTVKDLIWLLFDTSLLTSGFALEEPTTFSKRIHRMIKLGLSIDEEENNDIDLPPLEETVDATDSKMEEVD

[6] = target: Heat shock protein HSP 90-beta (Homo sapiens) (UniProt P08238); test: Binding affinity to recombinant human Hsp90 beta expressed in Escherichia coli BL21(DE3) pLysS by microscale thermophoresis assay
Chain of Heat shock protein HSP 90-beta (Homo sapiens) (P08238 whole entry): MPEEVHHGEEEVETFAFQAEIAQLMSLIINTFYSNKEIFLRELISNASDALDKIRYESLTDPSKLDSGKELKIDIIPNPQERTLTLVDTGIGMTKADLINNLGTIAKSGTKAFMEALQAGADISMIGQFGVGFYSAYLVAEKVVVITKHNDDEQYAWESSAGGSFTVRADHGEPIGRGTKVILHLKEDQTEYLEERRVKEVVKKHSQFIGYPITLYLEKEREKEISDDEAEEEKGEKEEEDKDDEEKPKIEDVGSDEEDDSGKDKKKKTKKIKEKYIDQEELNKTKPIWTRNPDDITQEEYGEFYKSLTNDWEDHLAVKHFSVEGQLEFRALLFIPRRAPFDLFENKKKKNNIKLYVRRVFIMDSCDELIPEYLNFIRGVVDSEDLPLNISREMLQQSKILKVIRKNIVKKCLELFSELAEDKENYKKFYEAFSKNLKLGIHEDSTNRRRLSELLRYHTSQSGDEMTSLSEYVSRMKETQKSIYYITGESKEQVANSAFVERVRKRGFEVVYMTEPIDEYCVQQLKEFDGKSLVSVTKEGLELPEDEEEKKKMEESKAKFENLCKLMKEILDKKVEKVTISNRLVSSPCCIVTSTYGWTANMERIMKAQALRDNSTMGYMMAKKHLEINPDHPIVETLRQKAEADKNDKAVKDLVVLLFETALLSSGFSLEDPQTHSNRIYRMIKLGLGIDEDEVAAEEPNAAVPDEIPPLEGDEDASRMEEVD

[7] = test system: Plasmodium falciparum; test: as §1
[8] = test system: Plasmodium falciparum; test: Antimalarial activity against Plasmodium falciparum K1 infected in human erythrocytes after 72 hrs by DAPI staining-based confocal imaging system; type: functional, organism-based; settings: K1, 72 h
[9] = test system: Plasmodium falciparum; test: Antimalarial activity against Plasmodium falciparum 3D7 infected in human erythrocytes after 72 hrs by DAPI staining-based confocal imaging system; type: functional, organism-based; settings: 3D7, 72 h

Row | Compound | IC50 [2] [µM] | Activity [4] [U] | IC50 [8] [µM] | IC50 [9] [µM] | Kd [1] [µM] | IC50 [3] [µM] | Kd [5] [µM] | Activity [6] | Activity [7]
1 | COC1=C2C[C@@H](C)C[C@H](OC)[C@H](O)[C@@H](C)/C=C(\C)[C@H](OC(N)=O)[C@@H](OC)/C=C\C=C(/C)C(=O)NC(=CC1=O)C2=O [GELDANAMYCIN] | – | – | – | – | 0.51 | – | – | – | –
2 | CCC(CC)NCC(O)Cn1c2ccccc2c2ccccc21 (centres undefined) | 12.7 | 0.24 | – | – | – | 7.38 | – | – | –
3 | CCC(C)NCC(O)Cn1c2ccc(Cl)cc2c2cc(Cl)ccc21 (centres undefined) | 1.56 | 3.85 | – | – | – | 0.975 | – | – | –
4 | OC(CN1CCCCCC1)Cn1c2ccccc2c2ccccc21 (centres undefined) | 7.79 | 1.11 | – | – | – | 6.85 | – | – | –
5 | O=C(c1ccccc1)N1CCN(CC(O)Cn2c3ccccc3c3ccccc32)CC1 (centres undefined) | 14.9 | 3.33 | – | – | – | 25.2 | – | – | –
6 | O=C(c1ccccc1)N1CCN(CC(O)Cn2c3ccc(Cl)cc3c3cc(Cl)ccc32)CC1 (centres undefined) | 1.13 | 6.71 | – | – | – | 9.72 | 25.6 | – | –
7 | CC(C)(C)NCC(O)Cn1c2ccccc2c2ccccc21 (centres undefined) | 2.08 | 0.725 | – | – | – | 7.21 | – | – | –
8 | CN(C)CC(O)Cn1c2ccc(Br)cc2c2cc(Br)ccc21 (centres undefined) | 1.67 | 0.41 | – | – | – | 3.66 | – | – | –
9 | OC(CN1CCN(Cc2ccccc2)CC1)Cn1c2ccc(Cl)cc2c2cc(Cl)ccc21 (centres undefined) | 0.082 | 6.41 | – | – | – | 3.6 | 28.1 | inactive | inactive
10 | CC1CCCC(C)N1CC(O)Cn1c2ccccc2c2ccccc21 (centres undefined) | 4.97 | 0.6 | – | – | – | 37.7 | – | – | –
11 | OC(CN1CCOCC1)Cn1c2ccc(Br)cc2c2cc(Br)ccc21 (centres undefined) | 2.08 | 6.87 | – | – | – | 11.6 | – | – | –
12 | O=C(c1ccccc1)N1CCN(CC(O)Cn2c3ccc(Br)cc3c3cc(Br)ccc32)CC1 (centres undefined) | 2.34 | 6.95 | – | – | – | 10.2 | – | – | –
13 | CC(C)(CO)NCC(O)Cn1c2ccccc2c2ccccc21 (centres undefined) | 10.1 | 0.49 | – | – | – | 6.22 | – | – | –

Now from value to compound, other results behind:

Row | IC50 [2] [µM] | Activity [4] [U] | IC50 [8] [µM] | IC50 [9] [µM] | Compound | Kd [1] [µM] | IC50 [3] [µM] | Kd [5] [µM] | Activity [6] | Activity [7]
14 | 0.994 | 6.68 | – | – | OC(CN1CCN(Cc2ccccc2)CC1)Cn1c2ccccc2c2ccccc21 (centres undefined) | – | 10.8 | – | – | –
15 | 1.44 | 2.71 | – | – | CC(C)NCC(O)Cn1c2ccccc2c2ccccc21 (centres undefined) | – | 26.5 | – | – | –
16 | 0.086 | 5.88 | – | – | OC(CNC1CCCCC1)Cn1c2ccc(Cl)cc2c2cc(Cl)ccc21 (centres undefined) | – | 3.34 | – | – | –
17 | 1.23 | 8.19 | – | – | OC(CN1CCOCC1)Cn1c2ccc(Cl)cc2c2cc(Cl)ccc21 (centres undefined) | – | 9.72 | – | – | –
18 | 0.095 | 6.64 | – | – | OC(CN1CCN(Cc2ccccc2)CC1)Cn1c2ccc(Br)cc2c2cc(Br)ccc21 (centres undefined) | – | 3.67 | – | – | –
19 | 0.07 to 0.082 | 8.38 | 0.48 to 1.8 | 0.48 to 1.8 | CC(C)NCC(O)Cn1c2ccc(Cl)cc2c2cc(Cl)ccc21 (centres undefined) | – | 2.61 | – | – | –
20 | 0.162 | 1.49 | – | – | OC(CNC1CCCCC1)Cn1c2ccccc2c2ccccc21 (centres undefined) | – | 3.67 | – | – | –
